Source: PubChem (several laboratories)
HSP90 inh: blocks HSP90-mediated luciferase refolding in reticulocyte lysate | AID 1789 | inhibition, % at 5.6 µM | Rabbit reticulocyte lysate, luciferase refolding luminescence, 3 h | 290,000 tested, 0.91% active;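 active = inhibition above the screen-wide mean plus 3 SD, computed separately per campaign, cut at about 16% in these data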;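 note: inhibitors lower the luminescence because luciferase stays unfolded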
SENP7 inh: inhibitors of human SENP7 protease. Q9BQF6. recombinant SENP7, Z-RLRGG-aminoluciferin luminescence, 40 min. inhibition, % at 5 µM. 330,000 tested, 1.5% active. AID 434973;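 active = inhibition above about 50% at the single test dose, limit read from the data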
Target sequence (Q9BQF6 706-1050 limits assumed): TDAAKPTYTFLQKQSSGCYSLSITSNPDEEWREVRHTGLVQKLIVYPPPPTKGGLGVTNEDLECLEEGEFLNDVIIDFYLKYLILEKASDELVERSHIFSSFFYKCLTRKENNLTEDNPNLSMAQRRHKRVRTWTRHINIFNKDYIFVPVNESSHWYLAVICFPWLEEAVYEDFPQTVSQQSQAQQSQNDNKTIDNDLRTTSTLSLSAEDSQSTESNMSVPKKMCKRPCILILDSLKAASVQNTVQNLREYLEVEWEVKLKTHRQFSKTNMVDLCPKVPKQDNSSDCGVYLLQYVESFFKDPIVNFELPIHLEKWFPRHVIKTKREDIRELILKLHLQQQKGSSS
SENP1 inh: SENP1 (human) catalytic domain inhibition; Q9P0U3; recombinant SENP1 catalytic domain, CyPet-SUMO1-YPet FRET cleavage; inhibition, % at 10 µM; 360,000 tested, 0.21% active;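 active = inhibition at least 30% at 10 µM, raw YFP signal under a set limit, fluorescence ratio 0.5 to 1.5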
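Compound: 10 µM single point, 0.5% DMSO; Test system: hSENP1 catalytic domain, recombinant; Timing: 50 min reaction at room temperature; Technique: FRET, CFP and YFP emission; Control set: no-enzyme wells low, DMSO-plus-enzyme wells high control.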
SENP8 block-1: blocks human SENP8 cleavage of Nedd8 substrate; Q96LD8; recombinant SENP8, Nedd8 substrate fluorescence; inhibition, % at 20 µM; 360,000 tested, 0.64% active; AID 602440; in the data active = inhibition mostly above about 40%, no sharp cut-off; inactive = mostly below about 27%
SENP6 block: blocks the human protease SENP6; Q9GZR1; Recombinant SENP6 catalytic domain, aminoluciferin luminescence; inhibition, % at 10 µM; 330,000 tested, 1.8% active; AID 2599;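 active = inhibition above about 50% at the single tested dose, limit read from the data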
SENP8 block-2: SENP8 protease inhibition; inhibition, % at 10 µM; AID 2540; purified SENP8, Z-RLRGG-aminoluciferin cleavage, luminescence; 330,000 tested, 1.2% active; Q96LD8; in the data active = inhibition above about 50%
SENP8 confirm: human SENP8 inhibition, confirmed; AID 488912; inhibition, % at 12.5 µM; shares compounds with SENP7 inh; 6,200 tested, 40% active; Recombinant SENP8, Z-RLRGG-aminoluciferin luminescence, 60 min;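 active = mean inhibition across replicates above about 50%, limit read from the data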
SENP6 confirm: human SENP6 inhibition, confirmed; shares compounds with SENP7 inh; recombinant SENP6, Z-RLRGG-aminoluciferin luminescence; inhibition, % at 12.5 µM; 6,200 tested, 58% active; AID 488915
SENP7 confirm: confirmation of human SENP7 protease inhibitors. recombinant SENP7, Z-RLRGG-aminoluciferin luminescence, 40 min. shares compounds with SENP7 inh. 6,200 tested, 69% active. inhibition, % at 12.5 µM
Casp3 select: inhibits human caspase-3 in SENP selectivity test; AID 488918; 6,200 tested, 60% active; inhibition, % at 12.5 µM; shares compounds with SENP7 inh; purified caspase-3, Z-DEVD-aminoluciferin luminescence, 60 min;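 active = mean inhibition above about 50%, limit read from the data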
Target sequence (P42574 28-227 limits assumed): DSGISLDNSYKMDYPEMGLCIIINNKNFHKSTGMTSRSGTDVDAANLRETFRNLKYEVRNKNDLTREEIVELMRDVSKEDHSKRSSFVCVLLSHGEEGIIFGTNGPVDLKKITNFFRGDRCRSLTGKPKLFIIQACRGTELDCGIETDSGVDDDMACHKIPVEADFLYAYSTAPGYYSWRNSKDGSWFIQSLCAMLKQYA
SENP luc ctr: counter-screen for SENP inhibitors: luminescence interference; Pre-incubated SENP8/Z-RLRGG-aminoluciferin, luciferase luminescence interference; shares compounds with SENP7 inh; inhibition, % at 12.5 µM; AID 488919; 6,200 tested, 39% active;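 active = mean inhibition above about 50% when retested at one dose, limit read from the data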
Of the large screens only hits and unclear results are named; the others gave an inactive call (follow-up assays come after a bar, where shown). Rows were chosen to be rich in hits. Some 2.9% of all compounds tested hit in one or more screens of this group.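 Rule for the calls, unless noted: active = mean inhibition above about 50% in the one-dose retest (limit read from the data); inactive = the rest.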

COc1ccc(NC(=O)c2cc3ccccn3n2)cc1	SENP7 inh 69.1, SENP6 block 70.6, SENP8 block-2 58.1 | SENP8 confirm 76.9 | SENP6 confirm 74.8 | SENP7 confirm 93.8 | Casp3 select 87.8 | SENP luc ctr 79.4
CC1=NN(C(N)=S)C(=O)C1N=Nc1ccc(Br)cc1 (centres undefined)	SENP7 inh 74, SENP6 block 96, SENP8 block-2 92 | SENP8 confirm inactive | SENP6 confirm inactive | SENP7 confirm inactive | Casp3 select inactive | SENP luc ctr inactive
COc1ccc2cc3cc(C(=O)N(C)C4CCCCC4)oc3nc2c1	SENP7 inh 61, SENP6 block 60, SENP8 block-2 52 | SENP8 confirm inactive | SENP6 confirm inactive | SENP7 confirm inactive | Casp3 select inactive | SENP luc ctr inactive
O=C(Cn1ncc(Cl)c(Cl)c1=O)c1ccc2c(c1)OCCO2	SENP6 block 56 (no result: HSP90 inh) | SENP8 confirm inactive | SENP6 confirm inactive | SENP7 confirm inactive | Casp3 select inactive | SENP luc ctr inactive
O=c1c2ccccc2nnn1CSc1ccccc1	SENP7 inh 78.0, SENP6 block 87.2, SENP8 block-2 74.6 | SENP8 confirm 81.0 | SENP6 confirm 81.1 | SENP7 confirm 95.8 | Casp3 select 87.6 | SENP luc ctr 85.2
COc1ccc2nc(NC(=O)c3c(C)noc3C)sc2c1	SENP7 inh 82.6, SENP6 block 78.5, SENP8 block-2 73.4 (no result: HSP90 inh) | SENP8 confirm 82.9 | SENP6 confirm 80.7 | SENP7 confirm 96.8 | Casp3 select 88.4 | SENP luc ctr 65.4
Nc1nc(NCCO)nc(NC2CCCCC2)c1[N+](=O)[O-]	none
Cc1ccc(NC(=S)N/N=C/c2c(Cl)cccc2Cl)c(C)c1	none
O=C(NC(=S)Nc1nc2ccccc2s1)c1cccs1	SENP6 block 76 | SENP8 confirm inactive | SENP6 confirm inactive | SENP7 confirm inactive | Casp3 select inactive | SENP luc ctr inactive
COc1cccc(-c2cc(C(=O)N3CCCCCC3)no2)c1	SENP6 block 66.7 | SENP8 confirm 62.2 | SENP6 confirm 60.8 | SENP7 confirm 85.3 | Casp3 select 62.4 | SENP luc ctr inactive
Cc1cccc(C)c1NC(=O)CN(C)C(=O)C(c1ccccc1)c1ccccc1	SENP7 inh 91 | SENP8 confirm inactive | SENP6 confirm inactive | SENP7 confirm inactive | Casp3 select inactive | SENP luc ctr inactive
Nc1cccc2cnccc12	SENP6 block 91, SENP8 block-2 89 | SENP8 confirm inactive | SENP6 confirm inactive | SENP7 confirm inactive | Casp3 select inactive | SENP luc ctr inactive
CC1CC(C)CN(S(=O)(=O)c2ccc(NC(=O)[C@@H]3CCCN3C(=O)c3cccs3)cc2)C1 (some centres undefined)	none (no result: HSP90 inh)
COC(=O)c1ccc(CNC(=O)Cn2cnc3c(SC)nc(N)nc32)cc1	none (no result: HSP90 inh)
O=C(COC(=O)c1ccc(F)c(S(=O)(=O)N2CCOCC2)c1)NCc1ccccc1	none (no result: HSP90 inh)
CC(O)(c1ccc(F)c(F)c1)c1nc(-c2cnc3ccccc3c2)cs1 (centres undefined)	none (no result: HSP90 inh, SENP7 inh, SENP6 block, SENP8 block-2)
COC(=O)C[C@@H]1OC[C@H](C)N1S(=O)(=O)c1ccc(C)cc1	none (no result: HSP90 inh, SENP7 inh, SENP6 block, SENP8 block-2)
CN(C)/C=N/C(=S)Nc1ccc(Cl)c(Cl)c1	SENP6 block 60 | SENP8 confirm 62 | SENP6 confirm 61 | SENP7 confirm 85 | Casp3 select 58 | SENP luc ctr inactive
CC(C)Cc1cc(C(=O)Nc2ccc(F)cc2F)no1	SENP7 inh 56, SENP6 block 64 | SENP8 confirm inactive | SENP6 confirm inactive | SENP7 confirm 82 | Casp3 select 60 | SENP luc ctr inactive
O=C(O)c1c2c(nc3ccccc13)/C(=C/c1ccc(O)cc1)CC2	SENP7 inh 71, SENP6 block 77, SENP8 block-2 76 | SENP8 confirm 91 | SENP6 confirm 88 | SENP7 confirm 98 | Casp3 select 93 | SENP luc ctr 63
COc1cccc(COc2ccc3c(C)cc(=O)oc3c2)c1	SENP7 inh 71, SENP6 block 77, SENP8 block-2 68 | SENP8 confirm inactive | SENP6 confirm 75 | SENP7 confirm 90 | Casp3 select 65 | SENP luc ctr 62
CCCCNC(=O)c1sc(=S)n2c1[nH]c(=O)c1ccccc12	SENP6 block 85 | SENP8 confirm inactive | SENP6 confirm inactive | SENP7 confirm inactive | Casp3 select inactive | SENP luc ctr inactive
COc1ccc(Nc2nc3ccccc3n2C)cc1	SENP6 block 56 | SENP8 confirm inactive | SENP6 confirm inactive | SENP7 confirm 69 | Casp3 select 72 | SENP luc ctr inactive
Cc1cc(C(=O)N/N=C/c2ccc(-c3cccc(Cl)c3Cl)o2)n[nH]1	none
CC1C(=O)NN=C1C(=O)N/N=C\c1ccc(O)cc1O (centres undefined)	SENP7 inh 74.7, SENP6 block 71.0, SENP8 block-2 60.8 | SENP8 confirm 68.5 | SENP6 confirm 64.7 | SENP7 confirm 87.0 | Casp3 select 88.9 | SENP luc ctr inactive
COc1ccc(N2C(=S)N(C(=O)c3ccccc3)C(=Nc3ccccc3)C2=Nc2ccccc2)cc1	SENP7 inh 92, SENP6 block 83, SENP8 block-2 73 | SENP8 confirm 67 | SENP6 confirm 82 | SENP7 confirm 96 | Casp3 select 93 | SENP luc ctr 60
Cc1ccc(NCc2nc3ccccc3n2C)cc1	none
Cn1cc(Cl)c(C(=O)N/N=C/c2ccc3c4c(cccc24)CC3)n1	SENP7 inh 53 | SENP8 confirm inactive | SENP6 confirm inactive | SENP7 confirm inactive | Casp3 select inactive | SENP luc ctr inactive
Brc1ccc2nc(-c3c[nH]c4ccccc34)cn2c1	SENP6 block 81, SENP8 block-2 79 | SENP8 confirm inactive | SENP6 confirm 90 | SENP7 confirm 97 | Casp3 select 68 | SENP luc ctr 90
COc1ccccc1N(CC(=O)Nc1cc(S(=O)(=O)N(C)C)ccc1C)S(=O)(=O)c1cccs1	none (no result: HSP90 inh)
Cc1ccc(Nc2nc3ccccc3s2)c(C)c1	SENP7 inh 78.9, SENP8 block-2 62.4 | SENP8 confirm 77.0 | SENP6 confirm 73.3 | SENP7 confirm 91.4 | Casp3 select 54.0 | SENP luc ctr 66.9
CC1=NN(C(N)=S)C(=O)C1N=Nc1ccccc1 (centres undefined)	SENP7 inh 53, SENP6 block 72, SENP8 block-2 59 | SENP8 confirm inactive | SENP6 confirm 55 | SENP7 confirm inactive | Casp3 select inactive | SENP luc ctr inactive
